Measurements reported in article PMC8897208 (Acta Pharmaceutica Sinica. B, 2021).

Columns and labels:
[1] = molecular target: SIRT6 (Homo sapiens, UniProt Q8N6T7); assay: FDL assay of SIRT6 deacetylation on H3K9Ac peptide; type: biochemical
In short: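 Recombinant SIRT6 was expressed in E. coli BL21 in LB with 100 μg/mL ampicillin at 37 °C. Expression was induced with 0.5 mmol/L IPTG at OD600 0.8, then grown 18 h at 16 °C and purified by an earlier method.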

[2] = test system: SIRT6 mutants (Y5A, T57A, P62A, D63A, P67A, H68A, V70A, P80A, K81A, Y257A); assay: FDL assay on SIRT6 Pocket Z mutants; type: biochemical, human
In short: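 SIRT6 point mutants were made by site-directed mutagenesis. Each plasmid was expressed separately in E. coli BL21 (LB, 100 μg/mL ampicillin, 37 °C), induced with 0.5 mmol/L IPTG at OD600 0.8 for 18 h at 16 °C, and purified as for wild type.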

[3] = molecular target: HDAC5 (Homo sapiens, UniProt Q9UQL6); assay: HDACs selectivity assay; type: biochemical
Sequence of HDAC5 (Q9UQL6 whole entry): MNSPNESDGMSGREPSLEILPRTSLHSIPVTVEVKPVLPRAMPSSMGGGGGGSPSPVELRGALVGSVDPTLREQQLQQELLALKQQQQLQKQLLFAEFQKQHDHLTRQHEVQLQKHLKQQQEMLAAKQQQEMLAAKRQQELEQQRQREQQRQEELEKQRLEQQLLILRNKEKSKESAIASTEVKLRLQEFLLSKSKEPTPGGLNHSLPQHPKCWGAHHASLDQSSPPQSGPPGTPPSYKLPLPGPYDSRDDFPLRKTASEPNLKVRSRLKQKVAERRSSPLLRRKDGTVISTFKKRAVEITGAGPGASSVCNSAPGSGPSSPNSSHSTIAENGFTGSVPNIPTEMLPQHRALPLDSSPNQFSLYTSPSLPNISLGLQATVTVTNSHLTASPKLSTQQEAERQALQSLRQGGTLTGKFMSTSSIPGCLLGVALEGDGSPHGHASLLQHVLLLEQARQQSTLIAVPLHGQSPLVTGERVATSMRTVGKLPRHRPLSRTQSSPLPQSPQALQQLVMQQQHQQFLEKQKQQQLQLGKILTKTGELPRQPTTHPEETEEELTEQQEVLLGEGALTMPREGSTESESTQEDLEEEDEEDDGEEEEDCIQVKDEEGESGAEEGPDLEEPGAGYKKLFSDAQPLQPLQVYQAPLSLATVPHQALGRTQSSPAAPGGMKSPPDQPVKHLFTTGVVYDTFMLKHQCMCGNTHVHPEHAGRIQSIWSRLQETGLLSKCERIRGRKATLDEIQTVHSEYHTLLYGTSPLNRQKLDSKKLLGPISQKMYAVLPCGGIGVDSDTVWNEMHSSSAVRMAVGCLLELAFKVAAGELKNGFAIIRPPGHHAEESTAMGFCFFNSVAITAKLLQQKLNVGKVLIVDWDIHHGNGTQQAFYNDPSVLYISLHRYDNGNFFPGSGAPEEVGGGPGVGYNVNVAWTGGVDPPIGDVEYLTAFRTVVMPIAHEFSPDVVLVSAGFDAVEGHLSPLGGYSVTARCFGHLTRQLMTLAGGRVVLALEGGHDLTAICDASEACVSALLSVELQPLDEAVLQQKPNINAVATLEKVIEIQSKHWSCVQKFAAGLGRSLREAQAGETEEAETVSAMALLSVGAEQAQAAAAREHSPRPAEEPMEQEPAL
In short: (§1)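 Enzyme selectivity panel was run by an outside contract lab to its standard assay protocols. IC50 values came from dose–response fitting of the data points. Each experiment was done independently at least three times.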

[4] = molecular target: T1, HDAC6 (Homo sapiens, UniProt Q9UBN7); assay: HDACs selectivity assay; type: biochemical
T1 sequence (Q9UBN7 1-1215): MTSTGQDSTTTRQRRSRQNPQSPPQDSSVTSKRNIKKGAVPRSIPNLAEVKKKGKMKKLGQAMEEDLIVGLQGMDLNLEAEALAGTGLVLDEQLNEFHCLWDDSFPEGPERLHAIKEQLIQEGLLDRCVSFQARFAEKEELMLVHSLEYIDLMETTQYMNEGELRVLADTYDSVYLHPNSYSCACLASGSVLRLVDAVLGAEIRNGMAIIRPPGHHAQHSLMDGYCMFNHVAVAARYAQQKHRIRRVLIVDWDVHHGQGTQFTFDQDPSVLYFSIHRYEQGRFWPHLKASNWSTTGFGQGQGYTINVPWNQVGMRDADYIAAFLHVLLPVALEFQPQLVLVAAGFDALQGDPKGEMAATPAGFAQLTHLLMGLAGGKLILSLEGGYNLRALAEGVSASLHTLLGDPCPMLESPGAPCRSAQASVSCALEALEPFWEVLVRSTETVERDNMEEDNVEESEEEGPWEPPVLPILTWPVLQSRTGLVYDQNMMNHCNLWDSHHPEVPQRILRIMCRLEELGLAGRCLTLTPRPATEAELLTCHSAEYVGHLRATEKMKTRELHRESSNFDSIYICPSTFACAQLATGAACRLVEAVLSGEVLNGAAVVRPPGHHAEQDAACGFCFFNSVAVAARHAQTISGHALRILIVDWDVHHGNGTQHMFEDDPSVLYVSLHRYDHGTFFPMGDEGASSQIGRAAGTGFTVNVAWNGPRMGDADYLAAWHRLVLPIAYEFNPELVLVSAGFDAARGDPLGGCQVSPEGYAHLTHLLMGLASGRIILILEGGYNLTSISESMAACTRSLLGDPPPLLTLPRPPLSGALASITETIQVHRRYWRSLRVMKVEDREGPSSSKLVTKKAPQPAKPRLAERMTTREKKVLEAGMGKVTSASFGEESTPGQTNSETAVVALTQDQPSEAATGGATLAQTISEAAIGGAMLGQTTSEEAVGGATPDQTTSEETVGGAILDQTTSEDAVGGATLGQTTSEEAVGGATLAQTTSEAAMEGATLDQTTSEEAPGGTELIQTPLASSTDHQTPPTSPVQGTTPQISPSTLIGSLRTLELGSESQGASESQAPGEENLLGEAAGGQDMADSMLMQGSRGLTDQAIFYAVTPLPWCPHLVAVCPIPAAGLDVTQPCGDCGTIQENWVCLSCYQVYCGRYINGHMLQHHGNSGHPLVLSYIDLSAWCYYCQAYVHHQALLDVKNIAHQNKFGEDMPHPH
In short: as §1

[5] = molecular target: T2, HDAC11 (Homo sapiens, UniProt Q96DB2); assay: HDACs selectivity assay; type: biochemical
T2 sequence (Q96DB2 1-347): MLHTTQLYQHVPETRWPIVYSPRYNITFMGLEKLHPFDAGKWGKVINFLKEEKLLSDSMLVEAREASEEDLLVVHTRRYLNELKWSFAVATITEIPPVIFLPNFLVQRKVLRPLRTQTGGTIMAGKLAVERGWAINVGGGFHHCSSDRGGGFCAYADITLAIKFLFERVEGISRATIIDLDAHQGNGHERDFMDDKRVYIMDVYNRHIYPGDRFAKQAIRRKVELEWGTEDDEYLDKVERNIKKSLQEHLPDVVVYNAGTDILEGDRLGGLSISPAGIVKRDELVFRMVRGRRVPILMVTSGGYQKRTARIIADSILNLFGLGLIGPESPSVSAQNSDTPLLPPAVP
In short: as §1

[6] = molecular target: T3, SIRT5 (residues 34–302) (Homo sapiens, UniProt Q9NXA8); assay: Selectivity FDL deacetylation assay; type: biochemical
T3 sequence (Q9NXA8 34-302): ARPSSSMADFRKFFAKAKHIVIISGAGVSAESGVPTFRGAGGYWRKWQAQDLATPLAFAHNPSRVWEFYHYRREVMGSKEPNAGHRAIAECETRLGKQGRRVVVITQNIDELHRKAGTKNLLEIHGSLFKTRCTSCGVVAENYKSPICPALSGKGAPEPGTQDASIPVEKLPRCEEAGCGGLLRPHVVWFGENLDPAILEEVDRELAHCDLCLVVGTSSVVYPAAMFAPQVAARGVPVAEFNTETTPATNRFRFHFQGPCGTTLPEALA

[7] = test system: MiaPaCa-2 cells; assay: Migration assay with xCELLigence RTCA-DP; type: cell-based; settings: effect even at 5 μmol/L

Sequence of SIRT6 (Q8N6T7 whole entry): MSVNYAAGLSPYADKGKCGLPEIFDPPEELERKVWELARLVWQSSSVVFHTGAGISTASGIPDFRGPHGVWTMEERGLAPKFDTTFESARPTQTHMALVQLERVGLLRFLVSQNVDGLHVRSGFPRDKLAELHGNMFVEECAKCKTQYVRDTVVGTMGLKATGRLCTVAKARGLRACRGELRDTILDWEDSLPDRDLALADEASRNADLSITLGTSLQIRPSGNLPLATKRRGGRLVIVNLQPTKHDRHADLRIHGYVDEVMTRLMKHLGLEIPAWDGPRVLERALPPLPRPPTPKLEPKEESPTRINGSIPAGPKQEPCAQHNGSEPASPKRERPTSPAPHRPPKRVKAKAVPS

inhibition ratio at 50 μmol/L on H3K9Ac [1]: 90.7%
IC50 values on SIRT6 mutants ([2]; Y5A, T57A, P62A, D63A, P67A, H68A, V70A, P80A, K81A, Y257A versus wild type): increased
IC50 [3]: > 100 µM
IC50 [4]: > 100 µM
IC50 [5]: > 100 µM
IC50 [6]: > 100 µM
SMILES: Nc1nonc1-n1cc(C(=O)N/N=C/c2cc(Cl)cc(C(F)(F)F)c2)nn1 [JYQ-42]
inhibition of SIRT6 deacetylation, T57A and H68A mutants ([2]; mutations T57A and H68A): completely disrupted JYQ-42 inhibition
migration of pancreatic cancer cells (RTCA cell index) [7]: dramatically attenuated
